RAD54 inh – RAD54 (human) branch migration inhibition; Q92698; inhibition, % at 10.4 µM; AID 602329; RAD54 Holliday junction branch migration, FAM/BHQ fluorescence; actives 0.14% (n = 360,000);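 active = mean normalized replicate activity at least 40 and at least half of replicates scoring 40 or more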;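 note: 0% = median of neutral control wells and 100% = median of positive control wells; inhibitors cause a drop in the FAM fluorescence signal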
XiGFP reactiv – activators of X-chromosome reactivation in mouse fibroblasts; XiGFP mouse fibroblasts, % GFP-positive cells imaging, 3 d; cells co-treated with 5-aza-dC sensitizer; scaled so ellipticine positive control = 100%; activation, % at 7.58 µM; actives 0.055% (n = 360,000); AID 743238;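 active = mean normalized replicate activation at least 10% and every replicate at or above 10%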;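 note: 0% = median of on-plate neutral control wells and 100% = ellipticine 6 µM median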
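Material: SV40-immortalized XiGFP fibroblast cells, line 68-5-11 | Buffer or medium: DMEM containing 5-aza-dC | Dosing: One concentration, pinned | Times: 3 d treatment, 15 min room-temperature fixation | Controls: Ellipticine 6 µM positive control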
E-sel inducer – E-selectin induction on HUVECs; activation, % at 7.58 µM; P16581; AID 686992; HUVEC E-selectin immunofluorescence imaging; normalized: neutral wells 0, TNF-alpha wells 100; actives 0.37% (n = 260,000);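 active = mean E-selectin-positive cell signal at least 10% of the positive control, reached in at least 60% of replicates, without over 20% cell loss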
Target sequence (P16581 whole entry, looked up): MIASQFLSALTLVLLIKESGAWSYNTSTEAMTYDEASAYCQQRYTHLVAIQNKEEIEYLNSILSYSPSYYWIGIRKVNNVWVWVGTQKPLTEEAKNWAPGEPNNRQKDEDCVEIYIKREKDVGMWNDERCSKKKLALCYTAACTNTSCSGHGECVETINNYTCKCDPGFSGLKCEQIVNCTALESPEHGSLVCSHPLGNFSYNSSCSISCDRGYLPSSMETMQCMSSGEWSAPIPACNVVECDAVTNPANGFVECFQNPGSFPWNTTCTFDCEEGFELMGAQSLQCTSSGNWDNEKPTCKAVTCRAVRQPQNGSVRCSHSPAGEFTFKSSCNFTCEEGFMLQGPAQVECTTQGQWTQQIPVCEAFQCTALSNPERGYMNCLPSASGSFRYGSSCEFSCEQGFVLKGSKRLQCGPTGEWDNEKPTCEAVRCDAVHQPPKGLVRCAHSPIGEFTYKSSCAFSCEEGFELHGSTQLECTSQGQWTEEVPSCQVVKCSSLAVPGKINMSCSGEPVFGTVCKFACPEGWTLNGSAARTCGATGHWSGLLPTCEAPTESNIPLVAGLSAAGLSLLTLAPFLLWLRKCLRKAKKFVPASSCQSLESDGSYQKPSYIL
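Test system: HUVEC | Signal: Immunofluorescence imaging | Read-out: Percent E-selectin-positive cells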
PglD inh – PglD (C. jejuni) enzyme inhibition | inhibition, % at 12.5 µM | actives 0.098% (n = 360,000) | purified PglD enzyme, DTNB colorimetric CoA detection; in the data active = inhibition above about 16%, passing the limit was not always enough
rRNA inh HTS – inhibitors of bacterial rRNA selective over humanized ribosomes | E. coli WT GFP vs humanized-ribosome RFP mutants, fluorescence, 24 h; active compounds read low; DMSO median 0, no signal -100 | AID 720706 | actives 1.6% (n = 350,000) | GFP signal change (wild-type ribosome), % (concentration not given with the values);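 active = significant combined selectivity score with lowered wild-type GFP, culture density cut under 30%, mutant RFP and density less affected; inactive = any of these conditions unmet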
RAD52 inh – blocks human RAD52 DNA annealing; recombinant RAD52 DNA annealing, FRET fluorescence; inhibition, % at 18.7 µM; actives 0.46% (n = 360,000); AID 651710;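 active = every replicate showing at least 50% inhibition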
Active calls of the source: *; / = no result given; ! = not confirmed by another sample. Rows were chosen to be rich in hits. Some 2% of all compounds tested hit in one or more screens of this group.

SMILES | RAD54 inh | XiGFP reactiv | E-sel inducer | PglD inh | rRNA inh HTS | RAD52 inh
C[C@@H]1CCCCO[C@H](CN(C)C(=O)Nc2ccc(F)cc2)[C@@H](C)CN([C@@H](C)CO)C(=O)c2cc(NC(=O)CCC(F)(F)F)ccc2O1 | 7 | 0 | / | -2 | -2 | -10
C[C@@H](O)C#Cc1ccc2c(c1)O[C@@H](CN(C)CC1CC1)[C@@H](C)CN([C@@H](C)CO)S2(=O)=O | / | -1 | 0 | / | 7 | /
C/C=C/c1ccccc1[C@H]1[C@@H](C#N)N(C(=O)NC2CCCC2)[C@H]1CO | / | 0 | 0 | / | 1 | 0
CC(C)c1cn(CC[C@H]2CC[C@@H](NC(=O)C3CCCC3)[C@H](CO)O2)nn1 | -4 | 0 | 0 | 0 | 2 | -6
O=C(NCC[C@@H]1CC[C@H](NC(=O)c2ccncc2)[C@@H](CO)O1)Nc1ccc(Cl)cc1 | 0 | 1 | 0 | -1 | -4 | 7
O=C(COc1ccc(S(=O)(=O)N2CCCC2)cc1)NCCC1=CCCCC1 | 2 | / | / | 5 | -20* | -10
Cc1nc(N2CCCCC2)sc1C(=O)c1ccc(SCCO)c([N+](=O)[O-])c1 | 5 | 0 | 1 | / | -20* | -18
O=C(O)c1ccc(/C=N/Nc2cccc(C(F)(F)F)c2)cc1 | -13 | 0 | 6 | -4 | -41* | -5
O=C(NCc1ccc(Cl)cc1Cl)C1CC(=O)N(Cc2ccccc2)C1 (stereo unspecified) | / | 0 | 3 | / | -23* | -6
COc1ccc(S(=O)(=O)Nc2ccc3c(c2)CC(=O)N([C@H](C)CO)C[C@@H](C)[C@H](CN(C)C(=O)NC2CCCCC2)O3)cc1 | 4 | 0 | 48* | 2 | 8 | -8
OC(COC(c1ccc(F)cc1)c1ccc(F)cc1)CN1CCCC(C(F)(F)F)C1 (stereo unspecified) | -26 | 0 | 0 | 1 | -23* | -13
COc1ccccc1-c1ccc(C2[C@H]3CNC[C@@H]2N3S(=O)(=O)c2ccccc2)cc1 (stereo partly specified) | / | 0 | 1 | / | -16 | 36
COc1ccccc1Nc1nc(-c2ccccc2)nc2ccccc12 | / | 0 | / | / | 1 | -12
CCN(CC)CCN(C(=O)c1ccc2c(c1)OCCO2)c1nc2c(Cl)cccc2s1 | 10 | 0 | -1 | 4 | -22* | -5
O=C(C[C@H]1C[C@@H]2c3cc(NC(=O)C4CCOCC4)ccc3O[C@@H]2[C@H](CO)O1)NCc1cc(F)ccc1F | 4 | 0 | 0 | -2 | 5 | 16
O=C(N/N=C/c1ccccc1)c1cc(-c2ccc3c(c2)OCO3)n[nH]1 | -2 | 0 | / | 3 | -20* | -14
C[C@@H]1CN([C@@H](C)CO)C(=O)c2cc(C#CCN(C)C)cnc2O[C@@H]1CN(C)C(=O)CCN1CCCCC1 | -5 | 0 | 0 | -3 | 2 | 4
CCc1cc2c(NC(Cc3c[nH]c4ccccc34)C(=O)O)nc(C)nc2s1 (stereo unspecified) | / | 0 | 0 | / | -28* | -8
O=C(Nc1nnc(S(=O)(=O)Cc2ccc(F)cc2)s1)c1ccccc1F | 1 | 0 | 0 | 1 | -40* | -7
CC(=O)n1nc(-c2ccccc2)nc1NCc1ccc(N(C)C)cc1 | -3 | 0 | 5 | 4 | -25* | -9
O/N=C/c1ccccc1Oc1ccccc1 | -5 | / | / | 5 | / | /
COCC#Cc1cnc2c(c1)C(=O)N([C@@H](C)CO)C[C@H](C)[C@@H](CN(C)C(=O)NC1CCCC1)O2 | 1 | 4 | 0 | -2 | 4 | 6
CCOc1ccc(/C=C2/SC(=S)N(CCC(=O)Nc3ccc(C(=O)O)cc3)C2=O)cc1 | -3 | 0 | 0 | 2 | 10 | -17
Cc1ccc(S(=O)(=O)N2C[C@@H]3[C@H](c4ccccc42)[C@H](CO)N3Cc2cccnc2)cc1 | 4 | 0 | 0 | 0 | -8 | -15
CC1(C(=O)OCC(=O)Nc2nc(-c3ccc(F)c(F)c3)cs2)CC1(Cl)Cl (stereo unspecified) | 9 | 0 | 6 | -1 | -28* | -11
SMILES | RAD54 inh | XiGFP reactiv | E-sel inducer | PglD inh | rRNA inh HTS | RAD52 inh
O=c1cc(-c2ccccc2)oc2ccc(Cl)cc12 | / | 0 | / | / | 6 | -11
C[C@@H]1CN([C@@H](C)CO)C(=O)c2cc(C3=CCCC3)cnc2O[C@@H]1CN(C)Cc1ccccc1 | -7 | -1 | 0 | 1 | 5 | 8
O=C(Nc1cnccc1C(F)(F)F)NC1CCCCC1 | 6 | 0 | 0 | -10 | 8 | -9
Cc1ccc(S(=O)(=O)N(C)C[C@H]2Oc3ccc(NC(=O)Nc4ccccc4)cc3CC(=O)N([C@H](C)CO)C[C@@H]2C)cc1 | -7 | 23* | / | -2 | 2 | 16
COc1ccc2c3c([nH]c2c1)[C@H](CO)N(S(=O)(=O)c1ccc(C)cc1)CC31CN(Cc2ccccc2)C1 | / | 0 | 0 | / | -6 | -29
O=C(C1CCC1)N1C[C@@H]2N[C@H](C1)C2c1ccc(-c2ccccc2F)cc1 (stereo partly specified) | / | 0 | 0 | / | -4 | 5
C[C@@H]1CN([C@H](C)CO)C(=O)c2cccc(NC(=O)Nc3ccc4c(c3)OCO4)c2O[C@@H]1CN(C)C(=O)Nc1ccc(C(F)(F)F)cc1 | 5 | 0 | 60* | -1 | -6 | 15
O=C1C2C(C(=O)N1/N=C/c1ccc([N+](=O)[O-])o1)C1C=CC2C12CC2 (stereo unspecified) | -4 | 1 | / | -7 | / | /
CNC[C@@H]1Oc2cc(C#Cc3ccccc3OC)ccc2S(=O)(=O)N([C@H](C)CO)C[C@H]1C | -7 | 0 | 0 | 4 | 2 | -18
CN(Cc1c(C(=O)N/N=C/c2ccc(O)cc2)nnn1-c1nonc1N)c1ccccc1 | 3 | 0 | 9 | -5 | -27* | -7
O=C(C[C@H]1CC[C@H](NS(=O)(=O)c2ccc(F)cc2)[C@@H](CO)O1)N1CCc2ccccc2C1 | 3 | -1 | 0 | 0 | -2 | 1
C[C@@H]1CN([C@@H](C)CO)C(=O)c2cc(C#CCN(C)C)cnc2O[C@@H]1CN(C)C(=O)c1ccc2c(c1)OCO2 | -3 | -1 | 0 | 3 | 4 | 0
C[C@@H]1CN([C@@H](C)CO)C(=O)Cc2cc(NC(=O)C3CC3)ccc2O[C@@H]1CN(C)Cc1ccc2c(c1)OCO2 | 8 | 0 | 49* | -4 | 1 | 2
COc1cccc(NC(=O)N2[C@@H]3CNC[C@H]2C3c2ccc(-c3cccc(OC)c3)cc2)c1 (stereo partly specified) | / | 0 | 0 | / | -61 | 66*!
Cc1noc(C)c1NC(=O)N(C)C[C@@H]1Oc2ccc(NC(=O)Nc3ccccc3)cc2CC(=O)N([C@H](C)CO)C[C@H]1C | 9 | 0 | 0 | 1 | 4 | 8
